Test results published in ChEMBL document CHEMBL1122502, “9-acridinyl and 2-methoxy-6-chloro-9-acridinyl derivatives of aliphatic di-, tri-, and tetraamines. Chemistry, cytostatic activity, and schistosomicidal activity” (1983).

Assays:
Format in all cases: functional, Mus musculus
[1] = In vitro for cytostatic activity against Cloudman melanoma S91 cells at 1.0 uM concentration.
Procedure, shortened: (§1)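 Cloudman melanoma S91 cells (doubling time 36 h), 0.1×10^6 per flask, pre-grown 72 h at 37 °C in Ham's F10 with 15% horse serum, 2.5% fetal bovine serum, 8 mM glutamine, penicillin and streptomycin. Medium then replaced with compound at final 0.1, 0.5 or 1.0 μM, with 0.1% DMSO in test and control. After 72 h more, cells trypsinized and counted. Triplicate cultures; cell number given as % of control.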

[2] = Compound was tested in vitro for cytostatic activity against Cloudman melanoma S91 cells at 0.1 uM concentration; procedure, shortened: as §1
[3] = Compound was tested in vitro for cytostatic activity against Cloudman melanoma S91 cells at 0.5 uM concentration; procedure, shortened: as §1

With `COc1ccc2nc3cc(Cl)ccc3c(NCCCN3CCN(CCCNc4c5ccc(Cl)cc5nc5ccc(OC)cc45)CC3)c2c1.Cl` the “Cell number (% of control)” value [1] was 43%.

For `Cl.c1ccc2c(NCCCN3CCN(CCCNc4c5ccccc5nc5ccccc45)CC3)c3ccccc3nc2c1`, the “Cell number (% of control)” value [2] was 24% and the “Cell number (% of control)” value [1] was 2%.

In the case of `Cl.c1ccc2c(NCCCNCCCNc3c4ccccc4nc4ccccc34)c3ccccc3nc2c1`, the “Cell number (% of control)” value [2] is reported as 103% and the “Cell number (% of control)” value [1] is reported as 31%.

For `COc1ccc2nc3cc(Cl)ccc3c(NCCCN3CCN(CCCN)CC3)c2c1.Cl`, the “Cell number (% of control)” value [1] was 78%.

For `COc1ccc2nc3cc(Cl)ccc3c(NCCCCCCNc3c4ccccc4nc4ccccc34)c2c1.Cl.Cl.Cl`, the “Cell number (% of control)” value [1] was 49%.

In the case of `COc1ccc2nc3cc(Cl)ccc3c(NCCCCCCCCN)c2c1.Cl.Cl.Cl`, the “Cell number (% of control)” value [1] is reported as 86%.

For `Cl.Cl.NCCCCCCNc1c2ccccc2nc2ccccc12`, the “Cell number (% of control)” value [1] was 95%.

For `Cl.NCCCN1CCN(CCCNc2c3ccccc3nc3ccccc23)CC1`, the “Cell number (% of control)” value [2] was 39% and the “Cell number (% of control)” value [1] was 3%.

With `CCNCCCCCCNc1c2ccccc2nc2ccccc12.Cl.Cl` the “Cell number (% of control)” value [2] was 102% and the “Cell number (% of control)” value [1] was 7%.

For `COc1ccc2nc3cc(Cl)ccc3c(NCCCNCCCN)c2c1.Cl`, the “Cell number (% of control)” value [1] was 28%.

For `COc1ccc2nc3cc(Cl)ccc3c(NCCCCCCN)c2c1.Cl.Cl.Cl`, the “Cell number (% of control)” value [2] was 105% and the “Cell number (% of control)” value [1] was 105%.

With `COc1ccc2nc3cc(Cl)ccc3c(NCCCNCCCNc3c4ccc(Cl)cc4nc4ccc(OC)cc34)c2c1.Cl` the “Cell number (% of control)” value [2] was 85%, the “Cell number (% of control)” value [1] was 0% and the Control [3] was 16%.

With `COc1ccc2nc3cc(Cl)ccc3c(NCCCCCCNc3c4ccc(Cl)cc4nc4ccc(OC)cc34)c2c1.Cl.Cl.Cl.Cl` the “Cell number (% of control)” value [1] was 83%.

In the case of `COc1ccc2nc3cc(Cl)ccc3c(NCCCN3CCN(CCCNc4c5ccccc5nc5ccccc45)CC3)c2c1.Cl`, the “Cell number (% of control)” value [2] is reported as 50% and the “Cell number (% of control)” value [1] is reported as 20%.

In the case of `Cl.Cl.c1ccc2c(NCCCCCCNc3c4ccccc4nc4ccccc34)c3ccccc3nc2c1`, the “Cell number (% of control)” value [1] is reported as 39%.

For `COc1ccc2nc3cc(Cl)ccc3c(NCCCNCCCNc3c4ccccc4nc4ccccc34)c2c1.Cl`, the “Cell number (% of control)” value [2] was 66% and the “Cell number (% of control)” value [1] was 3%.

With `COc1ccc2nc3cc(Cl)ccc3c(NCCCCCCCCNc3c4ccccc4nc4ccccc34)c2c1.Cl.Cl.Cl` the “Cell number (% of control)” value [1] was 44%.

In the case of `Cl.Cl.c1ccc2c(NCCN3CCNCC3)c3ccccc3nc2c1`, the “Cell number (% of control)” value [1] is reported as 30%.
